The structures appear in SMILES notation. pIC50: −log10 of the molar value.

One data set concerns HT-29. The data set can be described thus: Cytotoxicity against human HT-29 cells assessed as inhibition of cell survival after 72 hrs by sulforhodamine B assay. As to conditions: HT-29, 72 h. The class given is cell-based. An outline of the steps: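 HT-29 cells, 9500 per well, exposed to a concentration series in triplicate for 72 h. Controls: 10% DMSO in water (negative) and paclitaxel in that carrier (positive).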
(The SRB assay estimates cell density from bound dye.)

Data set [1] is described as follows: Selectivity index, ratio of IC50 for HT-29 cells to IC50 for transgenic DsRed2 Leishmania donovani promastigotes strain LV82. The class given is toxicity, cell-based. To be noted: human; read-out: Ratio IC50. An outline of the steps:
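Ratio of the HT-29 cytotoxicity IC50 (72 h, sulforhodamine B) to the IC50 against DsRed2 L. donovani LV 82 promastigotes (72 h at 23 °C, flow cytometry).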

Data set [2] has as its system Leishmania donovani. The data set can be described thus: Antileishmanial activity against transgenic DsRed2 Leishmania donovani promastigotes strain LV82 assessed as parasite killing after 72 hrs by flow cytometry. As to conditions: LV82, 72 h. The class given is functional, organism-based.
Data set [3] concerns Leishmania donovani. The data set can be described thus: Antileishmanial activity against Leishmania donovani […] stain LV82 infected in iv dosed BALB/c mouse assessed as parasite burden reduction in spleen cells after 2 weeks of postinjection by Giemsa staining-light microscopy. The class given is functional, organism-based. Summed up:
(§1)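 BALB/c mice infected by tail vein with 10^7 L. donovani LV 82 amastigotes; treated iv two weeks post-infection (100 µL; 2.8, 5.6 or 11.1 mg/kg in 10% DMSO/PBS; vehicle negative control; sodium stibogluconate 70 mg/kg positive control). Sacrificed two weeks later; liver and spleen weighed, impression smears MeOH-fixed, Giemsa-stained, amastigotes counted per 1000 host nuclei by light microscopy; LDU = organ weight (g) × that count.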

A further data set deals with Mus musculus. The data set can be described thus: Toxicity in BALB/c mouse at 2.8 to 70 mg/kg, iv after 2 weeks. It counts as organism-based. To be noted: in vivo, 336 h, in the assay text read “2.8 to 11.1 mg/kg” for “2.8 to 70 mg/kg”. Summed up:
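Infected BALB/c mice (about 18 g) watched for overt toxicity over two weeks after one 100 µL iv dose in 10% DMSO/PBS: vehicle, test doses 2.8, 5.6 or 11.1 mg/kg, or sodium stibogluconate 70 mg/kg.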

Data set [4] concerns Leishmania donovani. The data set can be described thus: Antileishmanial activity against Leishmania donovani promastigotes stain LV82 infected in iv dosed BALB/c mouse assessed as parasite burden reduction in liver cells after 2 weeks of postinjection by Giemsa staining-light microscopy. The class given is functional, organism-based. An outline of the steps:
as §1

For the compound `COc1ccc2cc1Oc1ccc(cc1)C[C@H]1c3cc(OC)c(OC)c(c3CCN1C)Oc1c(O)c(OC)cc3c1[C@H](C2)N(C)CC3` [THALRUGOSIDINE], the values for the pIC50 in the data set with HT-29 and in the data set with Leishmania donovani [2] were 5.44 and 6.00, respectively. The selectivity ratio in data set [1] turned out to be 3.6.
`COc1ccc2cc1Oc1ccc(cc1)C[C@H]1c3cc(OC)c(OC)c(c3CCN1C)Oc1c(OC)c(OC)cc3c1[C@H](C2)N(C)CC3` [THALIDASINE]: the pIC50 in the data set with HT-29 was 5.26; in the data set with Leishmania donovani [2] it was 5.00. In data set [1], the selectivity ratio worked out at 0.5.
`COc1ccc2cc1Oc1ccc(cc1)C[C@H]1c3cc(OC)c(OC)c(c3CCN1C)Oc1c(O)c(OC)cc3c1[C@H](C2)NCC3`: the pIC50 with HT-29 is 5.09; in the data set on Leishmania donovani [2], 6.55. Also, the selectivity ratio in data set [1] was 29.3. The inhibition result in the data set on Leishmania donovani [3] and with Leishmania donovani [4] was “Dose-dependent effect” each time. Moreover, the Activity entry with Mus musculus is “Non-toxic”.

Usually pIC50 stands for the negative decadic logarithm of the IC50, by convention in mol/L.
